Published values gathered from unrelated publications.
Compare with care: the assays were run in different laboratories.
Target: Mitogen-activated protein kinase 1 (MAPK1, Homo sapiens, UniProt P28482)

C=CC(=O)N1CCC([C@@H]2CCNc3c(C(N)=O)c(-c4ccc(Oc5ccccc5)cc4)nn32)CC1
inhibition (enzyme activity; inhibitor; 1 µM): 10%

Cc1cc(O)c(-c2ccc([C@@H](C)CN(C)C)cc2)c2c1[nH]c(=O)c1sccc12
inhibition (enzyme activity; inhibitor; 0.1 µM): 6.8%

O=C1C=C(Nc2ccc(OCc3cn(Cc4ccccc4)nn3)cc2)C(=O)c2ccccc21
inhibition (enzyme activity; inhibitor; radiometric; 10 µM): 18%

COc1ccc2oc(-c3ccc4nc(N)oc4c3)c/c(=N\c3ccccc3NC(=O)CCN)c2c1
remaining binding (binding; 1 µM): 97%

CC#CC(=O)N1CCC[C@H]1c1nc(-c2ccc(C(=O)Nc3ccccn3)cc2)c2c(N)nccn12
inhibition (enzyme activity; inhibitor; 1 µM): 3%

C[C@H]1CC[C@H](n2c3cnccc3c3cnc(Nc4ccc5c(n4)CCN(C(=O)CO)C5)nc32)CC1
remaining signal (cell-free assay; 1 µM): 100%

C#Cc1cc(-c2cc(Nc3nc(N[C@@H](C)c4ccc(F)cn4)ncc3Cl)n[nH]2)ccc1C=O
inhibition (enzyme activity; inhibitor; 0.2 µM): 10.4%

CCCCC(=O)Nc1ccc(-c2ccc3ncn(CCC)c(=O)c3c2)cn1
remaining binding (binding; competition with immobilised ligand; 0.5 µM): 89%

COc1ccc2[nH]c3c4[nH]c5ccc(OC)cc5c4c4c(c3c2c1)C(=O)NC4=O
remaining binding (binding; 1 µM): 76%
